pIC50: −log10 of the molar value. The source made the active and inactive calls. The rule behind the calls is not given here.
Columns and labels:
Brugia malayi [1] = experiment: Antifilarial activity against Brugia malayi adult worm assessed as inhibition of parasite motility after 48 hrs by microscopic analysis; assay type: functional, organism-based
Method in brief: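 Freshly isolated adult female B. malayi were washed in HBSS (pH 7.2) and incubated one worm/ml/well, in triplicate, in HBSS with penicillin/streptomycin. Two-fold dilutions from 0.38-40 µM were given in DMSO (final <0.1%), with DMSO controls. After 48 h, motility was scored 0-4 under a microscope. IC50 was found by linear interpolation of percent inhibition versus DMSO.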

Brugia malayi [2] = experiment: Antifilarial activity against Brugia malayi adult worm assessed as inhibition of parasite viability after 48 hrs by MTT assay; assay type: functional
Method in brief: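 Adult female B. malayi washed in HBSS pH 7.2, one worm/mL/well in triplicate, exposed 48 h at 37 °C in 5% CO2 to two-fold dilutions (0.38-40 µM; DEC 15.63-1000 µM) in HBSS with penicillin/streptomycin, DMSO <0.1% final; after motility scoring the same worms taken for MTT reduction; % inhibition vs DMSO control, IC50 by linear interpolation.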

Brugia malayi [3] = experiment: Antifilarial activity against Brugia malayi microflilariae worm assessed as inhibition of parasite motility after 48 hrs by microscopic analysis; assay type: functional, organism-based
Method in brief: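 B. malayi microfilariae were washed in HBSS (pH 7.2) and plated at 40-50 mf/100 µL/well, in triplicate, in HBSS with penicillin/streptomycin. Two-fold dilutions from 0.38-40 µM were given in DMSO (final <0.1%), with DMSO controls, for 48 h at 37 °C, 5% CO2. Motility was scored microscopically, and IC50 was found by linear interpolation over control.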

[4] = Cytotoxicity against African green monkey Vero C1008 cells assessed as cell death by three-fold serial dilution method; assay type: cell-based; conditions: chlorocebus sabaeus
Method in brief: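 Vero C1008 cells exposed to three-fold serial dilutions of test agents, starting above 20 x LC100; CC50 obtained by linear interpolation between the concentrations bracketing 50% inhibition.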

[5] = (§1) Selectivity index, ratio of CC50 for African green monkey Vero C1008 cells to IC50 for Brugia malayi microflilariae worm; assay type: functional
Method in brief: (§2)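 SI computed as CC50 (Vero C1008) divided by IC50 against adult worms or mf; IC50 values from 48 h exposure of parasites to two-fold dilutions at 37 °C, with % inhibition vs DMSO-treated worms and linear interpolation.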

[6] = (§3) Selectivity index, ratio of CC50 for African green monkey Vero C1008 cells to IC50 for Brugia malayi adult worm; assay type: functional; method in brief: as §2
Brugia malayi [7] = experiment: Antifilarial activity against Brugia malayi adult worm infected in jird assessed as embryostatic effect at 100 mg/kg, sc administered for 5 days starting from day 7/8 post-worm transplantation (reference value: 9.80 +/- 5.63%); assay type: functional; conditions: route subcutaneous
Meriones unguiculatus = experiment: Toxicity in jird infected with Brugia malayi adult worm assessed as normal behaviour at 100 mg/kg, sc administered for 5 days starting from day 7/8 post-worm transplantation measured on day 60 post-initiation of drug treatment; assay type: organism-based; design: dose 100 mg/kg, route subcutaneous; conditions: gerbil, in vivo, 120 h
Brugia malayi [8] = experiment: Antifilarial activity against third stage infective larvae (L3) form of Brugia malayi infected in Mastomys coucha assessed as reduction in adult worm recovery at 100 mg/kg, sc administered for 5 days measured on day 91 post-initiation of drug treatment; assay type: functional; conditions: route subcutaneous
Method in brief: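 M. coucha carrying 5-7 month old L3-induced sub-periodic B. malayi infections received 5 days of s.c. dosing (vehicle 0.1% Tween-80; DEC in water). Killed day 91 p.i.t.; adults were recovered from teased heart, lung and testes, and % reduction in recovery was calculated vs vehicle controls.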

Brugia malayi [9] = experiment: Antifilarial activity against third stage infective larvae (L3) form of Brugia malayi infected in Mastomys coucha assessed as female sterilizing efficacy at 100 mg/kg, sc administered for 5 days measured on day 91 post-initiation of drug treatment (reference value: 23%); assay type: functional; conditions: route subcutaneous
Mastomys coucha = experiment: Toxicity in Mastomys coucha infected with third stage infective larvae (L3) form of Brugia malayi assessed as normal behaviour at 100 mg/kg, sc administered for 5 days measured on day 91 post-initiation of drug treatment; assay type: organism-based; design: dose 100 mg/kg, route subcutaneous; conditions: in vivo, 120 h
Vero C1008 [10] = experiment: as §3; assay type: functional; method in brief: as §2
Vero C1008 [11] = experiment: as §1; assay type: functional; method in brief: as §2
Brugia malayi [12] = experiment: Antifilarial activity against Brugia malayi adult worm infected in jird assessed as embryostatic effect at 1 mg/kg, sc administered for 5 days starting from day 7/8 post-worm transplantation (reference value: 9.80 +/- 5.63%); assay type: functional, organism-based; design: dose 1 mg/kg
Brugia malayi [13] = experiment: Antifilarial activity against Brugia malayi adult worm infected in jird assessed as microfilaricidal activity at 1 mg/kg, sc administered for 5 days starting from day 7/8 post-worm transplantation measured on day 7 post-initiation of drug treatment; assay type: functional, organism-based; design: dose 1 mg/kg
Method in brief: (§4)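 Mf in peritoneal cavity of transplanted jirds were examined on day 7/8 p.i.t. after 5 days of s.c. dosing started on day 7/8; change was expressed as % of the pretreatment mf count.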

Brugia malayi [14] = experiment: Antifilarial activity against Brugia malayi adult worm infected in jird assessed as reduction in adult worm recovery at 1 mg/kg, sc administered for 5 days starting from day 7/8 post-worm transplantation measured on day 60 post-initiation of drug treatment; assay type: functional, organism-based; design: dose 1 mg/kg
Method in brief: (§5)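 Jirds carrying intraperitoneally transplanted B. malayi (sub-periodic) adults were dosed s.c. for 5 days starting day 7/8 after transplantation; test agents were suspended fresh daily in 0.1% Tween-80, DEC in water, ivermectin in 0.1% Tween-80. Killed day 60 p.i.t.; worms recovered from peritoneal washings were counted, and % reduction was calculated vs vehicle controls (4-8 animals).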

Brugia malayi [15] = experiment: Antifilarial activity against Brugia malayi adult worm infected in jird assessed as microfilaricidal activity at 100 mg/kg, sc administered for 5 days starting from day 7/8 post-worm transplantation measured on day 7 post-initiation of drug treatment; assay type: functional, organism-based; design: dose 100 mg/kg; method in brief: as §4
Brugia malayi [16] = experiment: Antifilarial activity against Brugia malayi adult worm infected in jird assessed as macrofilaricidal efficacy by measuring reduction in adult worm recovery at 100 mg/kg, sc administered for 5 days starting from day 7/8 post-worm transplantation measured on day 60 post-initiation of drug treatment; assay type: functional; conditions: route subcutaneous; method in brief: as §5

Compound | LC100 (Brugia malayi [1]) [µM] | inhibition (Brugia malayi [2]) | LC100 (Brugia malayi [3]) [µM] | inhibition (INH) (Brugia malayi [2]) [%] | further results
COc1ccc(C(=O)/C=C/c2cc(/C=N/c3nccs3)c(O)c(C(C)(C)C)c2)cc1 | >40 | inactive | 40 |  | 
CC(C)c1cc(/C=C/C(=O)c2cccs2)cc(/C=N/c2nccs2)c1O | >40 | inactive | >40 |  | 
Cc1ccc(C(=O)/C=C/c2cc(/C=N/c3nccs3)c(O)c(C(C)C)c2)cc1 | >40 |  | >40 |  | 
COc1ccc(C(=O)/C=C/c2cc(/C=N/c3nccs3)c(O)c(C(C)C)c2)cc1 | >40 |  | >40 | 61 | 
IVERMECTIN [listing 1 of 2 here] |  |  |  |  | pIC50 (Brugia malayi [1]): 5.52; CC50 ([4]; vero): 230 µM; pIC50 (Brugia malayi [3]): 5.80
Cc1cc(/C=C/C(=O)c2cccs2)cc(/C=N/c2nccs2)c1O | >40 |  | >40 |  | 
COc1ccc(C(=O)/C=C/c2cc(C)c(O)c(/C=N/c3nccs3)c2)cc1 | >40 |  | >40 | 25 | 
CC(C)(C)c1cc(/C=C/C(=O)c2ccco2)cc(/C=N/c2nccs2)c1O | 40 | inactive | 20 |  | CC50 ([4]; Vero C1008 cells): 220 µM; pIC50 (Brugia malayi [3]; Brugia malayi, 48 h): 5.15; Ratio CC50/IC50 [5]: 28.57
CCCc1cc(/C=C/C(=O)c2ccc(OC)cc2)cc(/C=N/c2nccs2)c1O | >40 | inactive | >40 |  | 
Cc1ccc(C(=O)/C=C/c2cc(/C=N/c3nccs3)c(O)c(C(C)(C)C)c2)cc1 | >40 | inactive | 40 |  | 
CC(C)(C)c1cc(/C=C/C(=O)c2cccs2)cc(/C=N/c2nccs2)c1O | 2.5 |  | 5 | 49 | pIC50 (Brugia malayi [1]; Brugia malayi, 48 h): 6.05; CC50 ([4]; Vero C1008 cells): 40 µM; Ratio CC50/IC50 [6]: 44; pIC50 (Brugia malayi [3]; Brugia malayi, 48 h): 5.74; Ratio CC50/IC50 [5]: 22; Activity (Brugia malayi [7]): 100%; Activity (Meriones unguiculatus): Non-toxic; inhibition in vivo at 100 mg/kg (Brugia malayi [8]): 48.6%; Activity (Brugia malayi [9]): 44%; Activity (Mastomys coucha): Non-toxic
IVERMECTIN [listing 2 of 2 here] | 5 |  | 2.5 |  | inhibition (Brugia malayi [2]; dose or concentration not given here): 5.8%; Ratio CC50/IC50 (Vero C1008 [10]): 75.4; Ratio CC50/IC50 (Vero C1008 [11]): 146; Activity (Brugia malayi [12]): 43.2%; Activity (Brugia malayi [13]): inactive; inhibition (Brugia malayi [14]): 21.1%
Cc1ccc(C(=O)/C=C/c2cc(C)c(O)c(/C=N/c3nccs3)c2)cc1 | >40 | inactive | >40 |  | 
CCCc1cc(/C=C/C(=O)c2ccc(C)cc2)cc(/C=N/c2nccs2)c1O | >40 | inactive | >40 |  | 
CC(C)c1cc(/C=C/C(=O)c2ccco2)cc(/C=N/c2nccs2)c1O | 10 |  | 10 | 63 | Activity (Brugia malayi [15]): inactive; pIC50 (Brugia malayi [1]; Brugia malayi, 48 h): 5.49; CC50 ([4]; Vero C1008 cells): 60 µM; Ratio CC50/IC50 [6]: 19; pIC50 (Brugia malayi [3]; Brugia malayi, 48 h): 5.46; Ratio CC50/IC50 [5]: 17; Activity (Brugia malayi [7]): 0%; inhibition in vivo at 100 mg/kg (Brugia malayi [16]): 18.2%; Activity (Meriones unguiculatus): Non-toxic; inhibition in vivo at 100 mg/kg (Brugia malayi [8]): 40.9%; Activity (Brugia malayi [9]): 30%; Activity (Mastomys coucha): Non-toxic
Cc1cc(/C=C/C(=O)c2ccco2)cc(/C=N/c2nccs2)c1O | >40 |  | >40 | 62 | 

Source: ChEMBL document CHEMBL3259763, “Synthesis and antifilarial activity of chalcone-thiazole derivatives against a human lymphatic filarial parasite, Brugia malayi” (Eur J Med Chem, 2014)
